# Measurements from ChEMBL document CHEMBL1671834, “Novel 3-aryl indoles as progesterone receptor antagonists for uterine fibroids” (ACS Med Chem Lett, 2011).
# Tests used:
# [1] = target: T1, Progesterone receptor (Homo sapiens) (UniProt P06401); experiment: Antagonist activity at human progesterone receptor expressed in HEK293 cells assessed as inhibition of […]-induced transcriptional activity by GRE-driven luciferase reporter gene assay relative to untreated control; type: functional, cell-based; design: concentration or dose not given beside the values; conditions: concentration not given here
# T1 sequence (whole entry): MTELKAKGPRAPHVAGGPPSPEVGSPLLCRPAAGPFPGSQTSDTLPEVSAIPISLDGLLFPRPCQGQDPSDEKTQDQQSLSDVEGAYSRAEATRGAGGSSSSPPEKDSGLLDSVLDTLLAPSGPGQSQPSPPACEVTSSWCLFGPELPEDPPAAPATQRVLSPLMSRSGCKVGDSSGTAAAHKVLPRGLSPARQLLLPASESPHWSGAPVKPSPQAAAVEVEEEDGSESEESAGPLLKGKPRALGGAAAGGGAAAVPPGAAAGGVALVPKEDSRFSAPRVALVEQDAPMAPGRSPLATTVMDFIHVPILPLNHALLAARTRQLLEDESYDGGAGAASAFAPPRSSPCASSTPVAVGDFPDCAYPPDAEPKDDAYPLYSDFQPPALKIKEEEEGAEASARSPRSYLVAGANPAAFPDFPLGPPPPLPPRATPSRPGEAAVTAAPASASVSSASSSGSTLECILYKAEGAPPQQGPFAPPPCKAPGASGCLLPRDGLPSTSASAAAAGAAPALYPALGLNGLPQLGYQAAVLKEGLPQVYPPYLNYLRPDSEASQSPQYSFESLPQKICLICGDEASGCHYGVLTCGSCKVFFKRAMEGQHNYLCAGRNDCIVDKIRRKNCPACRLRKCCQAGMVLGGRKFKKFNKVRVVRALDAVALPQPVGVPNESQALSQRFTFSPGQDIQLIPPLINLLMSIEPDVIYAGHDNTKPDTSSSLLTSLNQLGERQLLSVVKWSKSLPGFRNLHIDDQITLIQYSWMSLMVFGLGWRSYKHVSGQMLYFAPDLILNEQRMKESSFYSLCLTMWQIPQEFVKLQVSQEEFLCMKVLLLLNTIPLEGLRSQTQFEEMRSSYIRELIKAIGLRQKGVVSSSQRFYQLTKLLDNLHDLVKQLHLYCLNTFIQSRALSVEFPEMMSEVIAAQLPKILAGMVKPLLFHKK
# How it was run: (§1)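 Transcription assay in HEK293 cells cotransfected with full-length human receptor. Values are geometric means of at least duplicate determinations.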
# Androgen receptor = target: T2, Androgen receptor (Homo sapiens, UniProt P10275); experiment: Displacement of [3H]methyltrienolone from human androgen receptor expressed in HEK293 cells; type: cell-based
# T2 sequence (P10275 whole entry): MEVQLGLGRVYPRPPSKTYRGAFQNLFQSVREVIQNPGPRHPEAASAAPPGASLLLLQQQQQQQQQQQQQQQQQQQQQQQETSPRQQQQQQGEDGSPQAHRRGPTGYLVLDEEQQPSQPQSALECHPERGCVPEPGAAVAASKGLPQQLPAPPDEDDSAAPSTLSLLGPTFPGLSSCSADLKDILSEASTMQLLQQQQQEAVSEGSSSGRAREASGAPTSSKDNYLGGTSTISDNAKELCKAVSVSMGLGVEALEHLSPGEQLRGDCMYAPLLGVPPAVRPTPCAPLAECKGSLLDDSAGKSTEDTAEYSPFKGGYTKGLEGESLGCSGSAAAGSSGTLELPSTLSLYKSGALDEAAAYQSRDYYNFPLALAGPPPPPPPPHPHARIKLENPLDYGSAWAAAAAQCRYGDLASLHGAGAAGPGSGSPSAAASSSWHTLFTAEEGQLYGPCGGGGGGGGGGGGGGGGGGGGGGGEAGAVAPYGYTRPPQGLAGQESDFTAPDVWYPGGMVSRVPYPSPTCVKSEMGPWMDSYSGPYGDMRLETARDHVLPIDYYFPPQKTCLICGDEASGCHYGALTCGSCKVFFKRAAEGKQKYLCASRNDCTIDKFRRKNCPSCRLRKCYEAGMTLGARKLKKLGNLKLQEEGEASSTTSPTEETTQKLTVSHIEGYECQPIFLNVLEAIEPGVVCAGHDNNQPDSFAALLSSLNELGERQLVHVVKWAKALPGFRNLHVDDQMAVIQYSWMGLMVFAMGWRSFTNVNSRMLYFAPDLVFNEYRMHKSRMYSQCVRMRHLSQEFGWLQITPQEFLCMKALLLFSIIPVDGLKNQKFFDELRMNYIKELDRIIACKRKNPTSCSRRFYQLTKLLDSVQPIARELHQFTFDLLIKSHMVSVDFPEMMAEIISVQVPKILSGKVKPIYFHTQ
# Progesterone receptor = target: T3, Progesterone receptor (Homo sapiens, UniProt P06401); experiment: Displacement of [3H]methyltrienolone from human progesterone receptor expressed in HEK293 cells; type: cell-based
# T3 sequence (P06401 whole entry): T1 sequence (whole entry)
# How it was run: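 Competitive binding to recombinant full-length human receptors against tritium-labelled standards. Values are geometric means of at least duplicate determinations.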
# [2] = target: T4, Mineralocorticoid receptor (Homo sapiens) (UniProt P08235); experiment: Antagonist activity at human mineralocorticoid receptor expressed in HEK293 cells assessed as inhibition of […]-induced transcriptional activity by GRE-driven luciferase reporter gene assay relative to untreated control; type: functional, cell-based; design: concentration or dose not given beside the values; conditions: concentration not given here; how it was run: as §1
# T4 sequence (whole entry): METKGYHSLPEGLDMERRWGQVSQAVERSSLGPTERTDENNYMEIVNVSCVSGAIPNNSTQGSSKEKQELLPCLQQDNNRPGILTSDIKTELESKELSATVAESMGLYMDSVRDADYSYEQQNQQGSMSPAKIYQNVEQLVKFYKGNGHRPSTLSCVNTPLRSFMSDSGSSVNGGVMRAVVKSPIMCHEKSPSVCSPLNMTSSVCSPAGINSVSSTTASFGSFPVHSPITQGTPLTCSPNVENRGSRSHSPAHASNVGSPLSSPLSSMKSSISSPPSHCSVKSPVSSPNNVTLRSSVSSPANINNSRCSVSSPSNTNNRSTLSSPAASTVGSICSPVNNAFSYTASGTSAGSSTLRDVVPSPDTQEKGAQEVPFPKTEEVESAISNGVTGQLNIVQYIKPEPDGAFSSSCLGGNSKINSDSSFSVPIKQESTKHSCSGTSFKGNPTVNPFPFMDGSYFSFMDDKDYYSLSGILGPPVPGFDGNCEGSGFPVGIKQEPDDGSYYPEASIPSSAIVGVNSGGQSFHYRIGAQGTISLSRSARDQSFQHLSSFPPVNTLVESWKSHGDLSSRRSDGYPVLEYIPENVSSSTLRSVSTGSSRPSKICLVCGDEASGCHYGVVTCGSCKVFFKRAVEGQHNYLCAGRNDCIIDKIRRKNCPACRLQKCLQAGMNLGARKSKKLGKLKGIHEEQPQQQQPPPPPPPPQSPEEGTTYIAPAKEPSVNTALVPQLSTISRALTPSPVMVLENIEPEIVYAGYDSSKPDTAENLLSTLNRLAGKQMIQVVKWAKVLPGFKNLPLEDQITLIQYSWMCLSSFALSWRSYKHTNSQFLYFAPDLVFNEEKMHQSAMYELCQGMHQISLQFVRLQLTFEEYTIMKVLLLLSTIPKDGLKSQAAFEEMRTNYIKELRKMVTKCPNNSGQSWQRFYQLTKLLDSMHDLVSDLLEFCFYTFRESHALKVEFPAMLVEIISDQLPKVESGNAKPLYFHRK
compound,measurement,setting,value
CC(c1ccc(F)cc1)(c1c[nH]c2c(NS(C)(=O)=O)cccc12)C1CC1 (stereo not given),inhibition,[1],91.7%
same,Ki,Androgen receptor,0.22 µM
same,Ki,Progesterone receptor,0.454 µM
same,inhibition,[2],76.3%
Cn1cc(-c2ccc(C#N)cc2)c2ccc(NS(C)(=O)=O)cc21,inhibition,[1],87.8%
same,Ki,Androgen receptor,> 4.02 µM
same,Ki,Progesterone receptor,0.028 µM
same,inhibition,[2],-2.2%
Cc1cc(-c2cn(C(C)C)c3cc(NS(C)(=O)=O)ccc23)ccc1C#N,inhibition,[1],95.8%
same,Ki,Androgen receptor,0.403 µM
same,Ki,Progesterone receptor,0.000298 µM
same,inhibition,[2],56%
COc1ccc(C(c2ccccc2)c2c[nH]c3ccccc23)cc1 (stereo not given),inhibition,[1],86.5%
same,Ki,Androgen receptor,0.0689 µM
same,Ki,Progesterone receptor,0.478 µM
same,inhibition,[2],40.8%
CC[C@H](C)n1cc(-c2ccc(C#N)cc2)c2ccc(NS(C)(=O)=O)cc21,inhibition,[1],96.8%
same,Ki,Androgen receptor,1.74 µM
same,Ki,Progesterone receptor,0.00032 µM
same,inhibition,[2],43.4%
CC(C)n1cc(-c2ccc(C#N)c(F)c2)c2ccc(NS(C)(=O)=O)cc21,inhibition,[1],94.9%
same,Ki,Androgen receptor,0.648 µM
same,Ki,Progesterone receptor,0.000214 µM
same,inhibition,[2],50.2%
CC(C)n1cc(-c2ccc(C#N)cc2)c2ccc(NS(C)(=O)=O)cc21,inhibition,[1],96.2%
same,Ki,Androgen receptor,> 3.9 µM
same,Ki,Progesterone receptor,0.000795 µM
same,inhibition,[2],36.6%
COc1cc(-c2cn(C(C)C)c3cc(NS(C)(=O)=O)ccc23)ccc1C#N,inhibition,[1],97.4%
same,Ki,Androgen receptor,0.49 µM
same,Ki,Progesterone receptor,0.00145 µM
same,inhibition,[2],35.8%
CC[C@@H](C)n1cc(-c2ccc(C#N)cc2)c2ccc(NS(C)(=O)=O)cc21,inhibition,[1],96.2%
same,Ki,Androgen receptor,2.55 µM
same,Ki,Progesterone receptor,0.000834 µM
same,inhibition,[2],39.2%
CCn1cc(-c2ccc(C#N)cc2)c2ccc(NS(C)(=O)=O)cc21,inhibition,[1],97%
same,Ki,Androgen receptor,2.59 µM
same,Ki,Progesterone receptor,0.00423 µM
same,inhibition,[2],23.8%
